Compound activity (PubChem)
The list is not random: actives were taken first. Their share in the collection is about 2.3%.
HIF act: HIF pathway transcriptional activation; activation, % at 7.5 µM (by protocol); 300,000 compounds, 0.32% hits; U2OS HRE-luciferase reporter, luminescence; normalized: DMSO 0%, desferrioxamine 100%; AID 1910;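 active means mean activation of at least 10% of the iron chelator positive control signal, with at least half of replicates also reaching 10%; inconclusive means mean and replicate majority disagree about reaching 10%; inactive means mean and most replicates under 10%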
Beta apoptosis: blocks beta cell apoptosis; INS-1E cytokine-induced death, ATP luminescence, 48 h; percent of positive-control rescue, neutral wells zero; protection from apoptosis, % (concentration not given with the values); 300,000 compounds, 0.8% hits; AID 435005;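 active means Every replicate reaches about 75%, or at least half do and their mean reaches it too, limit read from the data; inconclusive means At least half of replicates reach the limit but their mean does not; inactive means Under half of replicates reach the limit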;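 further: 0% = cytokine-treated negative control wells and 100% = positive control rescue; higher means more ATP so stronger rescue from cytokine killing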
Bfl-1 A1 inh: inhibitors of the anti-apoptotic protein A1, read as caspase activation | caspase activation, % (no concentration beside the values) | 330,000 compounds, 0.066% hits | MEF A1-2A-BIM cells, Caspase-Glo 3/7 luminescence, 3 h; percent of clofoctol response, vehicle zero;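 active means over half of replicate activation scores above 10%, or exactly half above 10 with the replicate mean above 10; inconclusive means replicate mean below 10 yet half the replicates above 10; inactive means over half of replicates below 10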
T cruzi repl: blocks replication of Trypanosoma cruzi; T. cruzi beta-gal in NIH3T3, luminescence, 90 h; inhibition, % (no concentration beside the values); 300,000 compounds, 1.4% hits; AID 1885;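 active means mean inhibition across valid replicates above about 55%, limit read from the data; inconclusive means mean below that limit but half or more replicates reach it; inactive means mean below it, under half of replicates reach it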;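 further: signal also drops with host cell toxicity which is not excluded here; 0% = plate median of DMSO wells and 100% = zero luminescence signal; higher percent means less beta-gal luminescence so fewer parasites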
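Test system: β-gal T. cruzi (Tulahuen C4) inside NIH/3T3 cells / Quantity: 5,000 cells/well / Measured by: luminescence from GalScreen with 0.05% NP40, read after 60 min / Medium: DMEM plus 2% FBS / Measure: parasite load inhibition, % / Reagent: Tulahuen C4 trypomastigotes, 5000/well / Schedule: co-culture of at least 90 h after 3 h attachment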
KLF5 inh: kruppel-like factor 5 inhibition. 290,000 compounds, 0.23% hits. DLD-1 KLF5 promoter-luciferase reporter, luminescence. inhibition, % at 5 µM;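 active means inhibition above a per-plate limit of that plate's mean compound inhibition plus 3 SD, cut at about 60% in these data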;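 further: 0% = DMSO wells and 100% = LY294002 at 200 µM; higher means less KLF5 promoter-driven luciferase light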
KLF5 inh confirm: confirmation of KLF5 inhibitors. shares compounds with KLF5 inh. DLD-1 KLF5 promoter firefly luciferase reporter, luminescence. 610 compounds, 79% hits. inhibition, % at 4 µM;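 active means inhibition above a set limit taken from the earlier primary screen, cut at about 63% in these data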;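 further: 0% = DMSO wells and 100% = LY294002 at 200 µM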
IEC-6 tox trip: counter-screen for KLF5 inhibitors: cytotoxicity in rat IEC-6 cells. shares compounds with KLF5 inh. IEC-6 rat intestinal cells, viability luminescence. inhibition, % at 4 µM. 610 compounds, 56% hits. AID 1905; in the data active means inhibition above about 23%;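 further: cells exposed to compounds for 48 hours before viability read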
Starred values were filed as active, the others as inactive; ? = inconclusive; . = no result shown.

SMILES	HIF act	Beta apoptosis	Bfl-1 A1 inh	T cruzi repl	KLF5 inh	KLF5 inh confirm	IEC-6 tox trip
CCOC(=O)C1=C(COC(=O)COc2ccc(C#N)cc2)NC(=O)NC1C (stereo unspecified)	-2	.	0	-5	-35	.	.
COC(=O)c1[nH]c2c(c1C)C(=O)CC(c1cccc(OC)c1)C2 (stereo unspecified)	-1	31	3	35	78*	89*	64*
Cc1ccc(C)c(OCCC(=O)OC(C)C(=O)Nc2c(C)n(C)n(-c3ccccc3)c2=O)c1 (stereo unspecified)	0	-2	0	-6	.	.	.
COCCNC(=O)/C(C#N)=C/c1c(N2CCN(C)CC2)nc2ccccn2c1=O	-24	-2	2	-4	-5	.	.
Cc1ccc(C)c(NC(=O)CNC(=O)N2CC(=O)Nc3ccccc32)c1	0	-1	0	-3	-36	.	.
CCN(CC)S(=O)(=O)c1ccc(N/N=C/c2cc(OC)ccc2O)nc1	?	108*	2	10	68*	74*	4
CCCCn1c(N)c(N(CCOC)C(=O)c2ccc(N3CCCC3)c([N+](=O)[O-])c2)c(=O)[nH]c1=O	0	.	0	-12	.	.	.
CCCCCOC(=O)c1[nH]c2c(c1C)C(=O)CC(c1ccco1)C2 (stereo unspecified)	2	-3	1	17	79*	88*	77*
O=C(CCS(=O)(=O)c1ccccc1)Nc1nc(-c2ccccn2)cs1	-1	10	0	-108	-18	.	.
Cc1nn(Cc2ccccc2)c(C)c1NC(=O)Cn1nc([N+](=O)[O-])c(Cl)c1C	0	-8	0	17	9	.	.
O=C(CN1C(=O)c2ccccc2S1(=O)=O)c1ccccc1Cl	-4	.	-1	-1	70*	46	-2
O=Cc1ccc(O)c2ncccc12	0	.	.	57*	82*	60	29*
O=C(NNC(=O)c1cc([N+](=O)[O-])ccc1Cl)c1cccnc1	.	2	0	.	-22	.	.
N#Cc1ccc(-c2cccs2)nc1SCc1cccnc1	0	5	0	6	62*	75*	64*
CCOc1ccc(-c2cc(N3C(=O)Nc4ccccc4N3O)n[nH]2)cc1	0	-1	-1	-24	69*	2	19
CC(=O)c1ccc(Nc2cc(C)nc3c(C)cc(C)cc23)cc1	0	77*	0	21	67*	79*	49*
COc1cc2c(cc1CN1CCN(C(=O)c3cc(OC)c(OC)c(OC)c3)CC1)OCO2	0	-8	-1	0	2	.	.
COc1ccc(CCN(C)c2ccc(S(=O)(=O)N3CCCC3)cc2[N+](=O)[O-])cc1OC	0	-7	1	-11	-21	.	.
Cc1ccc2nc(NC(=O)CCCc3nc4ccccc4s3)sc2c1	1	-6	-2	3	88*	98*	6
Cc1cc(C)c2nc(C)cc(Nc3ccc(C(=O)N(C)C)cc3)c2c1	0	1	1	21	-20	.	.
COC(=O)C1=C(CN2CCCc3ccccc32)NC(=O)NC1c1ccc(F)cc1 (stereo unspecified)	.	-4	0	4	85*	72*	7
COc1ccc2[nH]c3c(C)c4ccncc4c(C)c3c2c1	-2	100*	0	58*	75*	77*	59*
O=C(N/N=C/c1cc(Br)cc(Cl)c1O)c1ccc2c(c1)OCO2	19*	94*	0	46	.	.	.
Cc1nc(N/N=C/c2ccccn2)sc1C	.	110*	-10	.	79*	78*	7
CCn1ncc(Cl)c1C(=O)Nc1ccc2c(c1)CCC2	1	.	-1	1	-35	.	.
CCn1c(C)cs/c1=N\S(=O)(=O)c1ccccc1	1	2	0	-7	.	.	.
COc1cccc(/C=N/NC(=O)c2cc3c(OC)ccc(OC)c3[nH]2)c1O	-11	86*	2	7	88*	72*	-2
C=CCSc1nc2sc3c(c2c(=O)n1-c1ccc(C)cc1)CCN(C)C3	0	0	0	37	-31	.	.
Oc1c(CN2CCN(c3ccccc3)CC2)cc(Br)c2cccnc12	39*	98*	-1	52	52	57	15
